# Test results taken from ChEMBL document CHEMBL4251758, “Small Molecule Inhibition of MicroRNA miR-21 Rescues Chemosensitivity of Renal-Cell Carcinoma to Topotecan” (J Med Chem, 2018).
# Activity calls are given as the source filed them. The rule behind the calls is not given here.
# Test system: microRNA 21
# Experiment: Inhibition of miR-21 RNA in human HeLa cells harboring miR-21 binding sequence in 3'-UTR of firefly luciferase gene assessed as increase in luciferase expression incubated for 48 hrs by Bright-Glo luciferase reporter gene assay relative to control
# Assay type: cell-based
# Conditions: not given
# Outline: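 HeLa-miR21-Luc stable line (miR-21 site in the firefly luciferase 3′-UTR), 1000 cells per well. Compound or DMSO (0.1% final) added after overnight attachment, in triplicate, for 48 h. Bright-Glo luminescence was normalized to XTT viability (450 nm) and expressed as fold change relative to DMSO. At least three independent experiments.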
row,SMILES,fold change (FC)
1,C#CCOc1cccc(-n2nnc(-c3nc(-c4cccs4)no3)c2N)c1,1.61
2,C=CCOc1ccc(-c2noc(-c3nnn(-c4cccc(/C(C)=N/O)c4)c3N)n2)cc1,2.96
3,C#CCOc1ccc(-n2nnc(-c3nc(-c4cccs4)no3)c2N)cc1,1.47
4,Nc1c(-c2nc(-c3cccs3)no2)nnn1-c1cccc(CO)c1,1.67
5,Nc1c(-c2nc(-c3cccs3)no2)nnn1-c1ccccc1CO,2.23
6,COc1ccc(-c2noc(-c3nnn(-c4cccc(/C(C)=N/O)c4)c3N)n2)cc1,1.51
7,C/C(=N\O)c1cccc(-n2nnc(-c3nc(-c4ccc(O)cc4)no3)c2N)c1,1.98
8,CN(C)c1cccc(-n2nnc(-c3nc(-c4cccs4)no3)c2N)c1,2.56
9,CCc1cccc(-n2nnc(-c3nc(-c4cccs4)no3)c2N)c1,1.63
10,Nc1c(-c2nc(-c3cccs3)no2)nnn1-c1cccc(C(F)(F)F)c1,1.08
11,Nc1c(-c2nc(-c3cccs3)no2)nnn1-c1ccc2ccccc2c1,1.39
12,COc1cccc(-n2nnc(-c3nc(-c4ccccn4)no3)c2N)c1,2.23
13,CC(C)c1cccc(-n2nnc(-c3nnc(-c4cccs4)o3)c2N)c1,1.72
14,Nc1c(-c2nc(-c3cccs3)no2)nnn1-c1ccccc1,1.01
15,Fc1cccc(-n2cc(-c3nc(-c4cccs4)no3)nn2)c1,1.7
16,CC(=O)c1cccc(-n2nnc(-c3nc(-c4cccs4)no3)c2N)c1,2.46
17,Nc1c(-c2nc(-c3cccs3)no2)nnn1-c1cccc(F)c1,1.93
18,C/C(=N\O)c1cccc(-n2nnc(-c3nc(-c4cccs4)no3)c2N)c1,4.54

row,SMILES,fold change (FC)
1,COc1cccc(-n2nnc(-c3nnc(-c4cccs4)o3)c2N)c1,2.68
2,CCOc1ccc(-c2noc(-c3nnn(-c4cccc(/C(C)=N/O)c4)c3N)n2)cc1,3.14
3,Cc1cccc(-n2nnc(-c3nc(-c4cccs4)no3)c2N)c1C,1.89
4,COc1cccc(-n2nnc(-c3nc(-c4ccccc4)no3)c2N)c1,2.19
5,COc1ccccc1-n1nnc(-c2nc(-c3cccs3)no2)c1N,2.02
6,COc1cccc(-n2cc(-c3nc(-c4cccs4)no3)nn2)c1,2.2
7,COc1cc(OC)cc(-n2nnc(-c3nc(-c4cccs4)no3)c2N)c1,2.3
8,COc1cccc(-n2nnc(-c3nc(-c4ccco4)no3)c2N)c1,2.19
9,Nc1c(-c2nc(-c3cccs3)no2)nnn1-c1cccc(C(=O)c2ccccc2)c1,1.82
10,Nc1c(-c2nc(-c3cccs3)no2)nnn1-c1ccc(CO)cc1,2.14
11,Nc1c(-c2nnc(-c3cccs3)o2)nnn1-c1cccc(F)c1,1.6
12,CC(C)c1cccc(-n2nnc(-c3nc(-c4cccs4)no3)c2N)c1,1.82
13,Nc1c(-c2nc(-c3cccs3)no2)nnn1-c1cccc(OC(F)(F)F)c1,1.4
14,Nc1c(-c2nc(-c3cccs3)no2)nnn1-c1cccc(-c2ccccc2)c1,1.06
15,C/C(=N\O)c1cccc(-n2nnc(-c3nc(-c4ccc(OC(C)C)cc4)no3)c2N)c1,1.19
16,c1ccc(-n2cc(-c3nc(-c4cccs4)no3)nn2)cc1,1.41
17,Nc1c(-c2nc(-c3cccs3)no2)nnn1-c1cccc(O)c1,2.19
18,COc1cccc(-n2nnc(-c3nc(-c4cccs4)no3)c2N)c1,2.84

# Test system: not listed separately
# Experiment: Stabilization of pre-miR-21 RNA (unknown origin) assessed as increase in melting temperature at 10 uM by UV-spectrophotometric analysis
# Conditions: not given
# Outline: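 Melting-curve analysis of precursor miR-21 RNA run with test compound, with DMSO as the reference condition and tobramycin (10 μM) as a positive control for RNA binding and stabilisation. Read-out is the shift in melting temperature of pre-miR-21 relative to the DMSO sample.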
row,SMILES,ΔTm [°C]
1,NC[C@H]1O[C@H](O[C@H]2[C@H](O)[C@@H](O[C@H]3O[C@H](CO)[C@@H](O)[C@H](N)[C@H]3O)[C@H](N)C[C@@H]2N)[C@H](N)C[C@@H]1O,19

# Test system: microRNA 21
# Experiment: Inhibition of miR-21 RNA (unknown origin) transfected in human HeLa cells at 0.1 to 1000 nM after 48 hrs by Bright-Glo luciferase reporter gene assay
# Assay type: cell-based
# Conditions: not given
row,SMILES,inhibition
1,CC[C@@]1(O)C(=O)OCc2c1cc1n(c2=O)Cc2cc3c(CN(C)C)c(O)ccc3nc2-1 [TOPOTECAN],inactive

# Test system: A498
# Experiment: Inhibition of colony formation of human A498 cells after 2 weeks by crystal violet staining-based microscopic analysis
# Assay type: functional, cell-based
# Conditions: A498, 336 h
# Outline: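 A498 cells, 10,000 per well, seeded in 0.45% low-melt agarose in DMEM over a 0.7% agarose base layer, containing increasing compound concentrations or DMSO (0.1% final), in triplicate. For combinations, the inhibitor was held at 10 μM. After 2 weeks, colonies were stained with 0.1% crystal violet and imaged by z-stack microscopy. Colony counts were normalized to DMSO; IC50 from sigmoidal fit.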
row,SMILES,IC50 [µM]
1,CC[C@@]1(O)C(=O)OCc2c1cc1n(c2=O)Cc2cc3c(CN(C)C)c(O)ccc3nc2-1 [TOPOTECAN],2

# Test system: A498
# Experiment: Induction of apoptosis in human A498 cells assessed as increase in caspase-3/7 activity at 1 uM after 24 hrs by Caspase-Glo 3/7 assay relative to control
# Assay type: functional
# Conditions: not given
row,SMILES,fold change (FC)
1,CC[C@@]1(O)C(=O)OCc2c1cc1n(c2=O)Cc2cc3c(CN(C)C)c(O)ccc3nc2-1 [TOPOTECAN],3
